Assay results collected from several papers.
Compare with care: the assays were run in different laboratories.
Target: 5-hydroxytryptamine receptor 7 (HTR7, Homo sapiens, UniProt P34969)
Technique: radioligand

`CCCCN1CCC(COC(=O)c2ccc(N)c(OCF)c2)CC1` has a Ki of greater than 10000 nM (cell-free assay).
The Ki of `CC1(CCN2CCc3ccccc3C2)Cc2cc(Cl)ccc2C1=O` (racemic) is reported as 2.1 nM (ligand displacement).
For `Cc1nc2sccn2c(=O)c1CCN1CCC(=C(c2ccc(F)cc2)c2ccc(F)cc2)CC1`, the Ki was 468 nM (ligand displacement; cell membranes).
For `O=C1c2ccccc2CCN1CCCCN1CCN(c2cccc(Cl)c2Cl)CC1`, the Ki was 21 nM (ligand displacement).
`CNc1nc2cc(OCCCCN3CCC(c4cccc(Cl)c4Cl)CC3)ccc2s1` gave a Ki of 95 nM (cell-free assay).
For `O=C(CCCN1CCCN(c2ccc(Cl)cc2)CC1)c1ccc(F)cc1`, the Ki was 78 nM (ligand displacement).
With `CN1CCN(CCCN2c3ccccc3Sc3ccc(C(F)(F)F)cc32)CC1` the Ki was 497 nM (ligand displacement; cell membranes).
`CCc1nc2cc(OCCCCN3CCC(c4cccc(Cl)c4Cl)CC3)ccc2s1` gave a Ki of 160 nM (cell-free assay).
